In ChEMBL document CHEMBL4118126, “An orally available, brain-penetrant CAMKK2 inhibitor reduces food intake in rodent model” (Bioorg Med Chem Lett, 2018):
Converted amounts (≈) assume the structure as drawn.

Key:
[1] = target: Calcium/calmodulin-dependent protein kinase kinase 2 (Mus musculus, UniProt Q8C078); assay: Inhibition of CAMKK2 in mouse N39 cells assessed as decrease in AMPKalpha phosphorylation at T172 preincubated for 80 mins followed by […] addition by ELISA; format: cell-based
Summary of the method: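 Mouse N39 cells seeded ~1000 cells/well, cultured overnight at 37°C, 5% CO2, then exposed to compound in DMSO for 80 min before ionomycin stimulation ([…] as added). Cells were lysed in extraction buffer for 30 min on ice, then diluted into ice-cold lysis buffer containing protease and phosphatase inhibitors for MSD read-out.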

[2] = Solubility of the compound in pH 7.4 phosphate buffer saline after 1 hr by chemiluminescence nitrogen detection method; format: physicochemical; details: phosphate buffered saline
Summary of the method: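 Kinetic solubility: 10 mM DMSO stock diluted 1:20 into 10 mM phosphate-buffered saline pH 7.4, equilibrated 1 h at RT, filtered, and filtrate quantified by calibrated flow-injection chemiluminescent nitrogen detection.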

[3] = target: T1, Inhibitor of nuclear factor kappa-B kinase subunit alpha (Homo sapiens, UniProt O15111); assay: Inhibition of IKK1 (unknown origin)
T1 sequence (O15111 whole entry): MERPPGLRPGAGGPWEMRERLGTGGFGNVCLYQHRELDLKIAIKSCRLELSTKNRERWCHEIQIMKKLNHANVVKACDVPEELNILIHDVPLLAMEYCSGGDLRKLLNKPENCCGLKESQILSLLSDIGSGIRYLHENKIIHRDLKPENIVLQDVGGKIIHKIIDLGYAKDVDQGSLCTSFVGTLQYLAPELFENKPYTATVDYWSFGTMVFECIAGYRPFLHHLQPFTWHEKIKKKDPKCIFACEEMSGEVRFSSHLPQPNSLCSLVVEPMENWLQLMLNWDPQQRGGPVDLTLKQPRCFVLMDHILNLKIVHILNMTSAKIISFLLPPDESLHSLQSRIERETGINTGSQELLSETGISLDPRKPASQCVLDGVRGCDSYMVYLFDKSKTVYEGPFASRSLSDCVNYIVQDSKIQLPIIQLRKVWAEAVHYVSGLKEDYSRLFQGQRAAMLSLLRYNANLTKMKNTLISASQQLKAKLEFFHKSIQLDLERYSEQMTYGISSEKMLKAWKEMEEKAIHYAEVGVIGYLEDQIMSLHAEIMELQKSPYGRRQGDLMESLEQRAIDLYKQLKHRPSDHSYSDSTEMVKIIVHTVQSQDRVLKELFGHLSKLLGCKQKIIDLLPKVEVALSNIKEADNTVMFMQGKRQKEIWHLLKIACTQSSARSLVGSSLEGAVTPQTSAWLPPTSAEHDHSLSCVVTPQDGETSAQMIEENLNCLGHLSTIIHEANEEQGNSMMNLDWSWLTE

Insulin receptor = Insulin receptor (Homo sapiens, UniProt P06213); assay: Inhibition of INSR (unknown origin); details: read-out: pIC50 (converted)
Sequence of Insulin receptor (P06213 28-758 limits assumed): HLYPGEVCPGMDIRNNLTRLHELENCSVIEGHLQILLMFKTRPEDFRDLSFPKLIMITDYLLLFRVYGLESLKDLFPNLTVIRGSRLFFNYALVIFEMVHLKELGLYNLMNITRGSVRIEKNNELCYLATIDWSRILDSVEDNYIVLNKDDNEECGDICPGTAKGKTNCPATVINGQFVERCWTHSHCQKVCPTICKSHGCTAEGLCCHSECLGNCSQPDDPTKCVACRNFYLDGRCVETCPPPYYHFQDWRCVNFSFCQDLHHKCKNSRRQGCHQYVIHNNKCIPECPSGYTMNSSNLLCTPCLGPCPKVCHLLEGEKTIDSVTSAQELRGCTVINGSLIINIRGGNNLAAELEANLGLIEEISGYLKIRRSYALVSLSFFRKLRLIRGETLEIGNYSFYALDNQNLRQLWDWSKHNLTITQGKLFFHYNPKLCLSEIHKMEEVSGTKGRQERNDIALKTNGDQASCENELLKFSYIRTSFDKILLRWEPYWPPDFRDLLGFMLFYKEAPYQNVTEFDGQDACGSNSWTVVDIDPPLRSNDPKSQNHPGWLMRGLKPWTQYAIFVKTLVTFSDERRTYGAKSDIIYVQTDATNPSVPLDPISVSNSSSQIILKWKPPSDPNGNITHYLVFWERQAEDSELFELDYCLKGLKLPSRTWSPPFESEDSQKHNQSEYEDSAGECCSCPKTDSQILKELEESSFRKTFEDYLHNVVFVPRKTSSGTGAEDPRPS
Sequence of Insulin receptor (P06213 763-1382 limits assumed): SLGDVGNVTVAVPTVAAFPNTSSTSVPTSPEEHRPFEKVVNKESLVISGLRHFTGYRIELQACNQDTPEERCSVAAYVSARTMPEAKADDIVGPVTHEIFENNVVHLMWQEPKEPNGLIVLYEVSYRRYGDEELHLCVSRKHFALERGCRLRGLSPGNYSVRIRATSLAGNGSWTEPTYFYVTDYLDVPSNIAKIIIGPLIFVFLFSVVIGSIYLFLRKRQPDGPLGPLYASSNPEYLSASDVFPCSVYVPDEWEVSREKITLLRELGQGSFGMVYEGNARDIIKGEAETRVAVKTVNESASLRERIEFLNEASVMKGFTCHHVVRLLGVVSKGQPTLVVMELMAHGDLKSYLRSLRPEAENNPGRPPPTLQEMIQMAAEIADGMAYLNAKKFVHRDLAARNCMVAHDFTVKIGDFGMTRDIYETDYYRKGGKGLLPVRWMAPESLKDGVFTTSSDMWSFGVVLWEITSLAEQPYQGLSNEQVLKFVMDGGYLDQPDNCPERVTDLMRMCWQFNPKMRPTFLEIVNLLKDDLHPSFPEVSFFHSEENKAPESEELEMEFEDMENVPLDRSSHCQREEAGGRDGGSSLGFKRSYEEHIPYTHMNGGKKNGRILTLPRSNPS

[4] = target: Calcium/calmodulin-dependent protein kinase kinase 2 (Homo sapiens, UniProt Q96RR4); assay: Inhibition of full-length human GST-tagged CAMKK2 using 5FAM-AKPKGNKDYHLQTCCGSLAYRRR-amide as substrate preincubated for 30 mins followed by substrate addition measured after 120 mins by fluorescence polarization assay
Sequence of Calcium/calmodulin-dependent protein kinase kinase 2 (Homo sapiens, UniProt Q96RR4) (Q96RR4 whole entry): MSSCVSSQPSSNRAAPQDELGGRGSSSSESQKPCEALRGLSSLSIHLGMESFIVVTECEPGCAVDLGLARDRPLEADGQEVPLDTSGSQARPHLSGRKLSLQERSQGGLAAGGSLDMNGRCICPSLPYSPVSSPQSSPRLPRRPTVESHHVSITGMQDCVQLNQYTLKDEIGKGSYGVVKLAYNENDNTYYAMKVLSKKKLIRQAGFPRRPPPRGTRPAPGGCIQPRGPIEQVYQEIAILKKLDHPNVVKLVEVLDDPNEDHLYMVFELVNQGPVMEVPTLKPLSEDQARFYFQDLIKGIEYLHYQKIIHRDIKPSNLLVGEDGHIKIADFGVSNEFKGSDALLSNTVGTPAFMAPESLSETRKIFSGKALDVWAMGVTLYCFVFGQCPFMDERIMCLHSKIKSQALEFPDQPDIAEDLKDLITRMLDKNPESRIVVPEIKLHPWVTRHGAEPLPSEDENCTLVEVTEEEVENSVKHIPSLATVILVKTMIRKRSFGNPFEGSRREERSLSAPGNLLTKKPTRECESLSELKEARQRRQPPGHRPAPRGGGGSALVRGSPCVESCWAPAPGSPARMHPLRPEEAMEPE

[5] = target: Mitogen-activated protein kinase 8 (Homo sapiens, UniProt P45983); assay: Inhibition of JNK1 (unknown origin)
Sequence of Mitogen-activated protein kinase 8 (P45983 whole entry): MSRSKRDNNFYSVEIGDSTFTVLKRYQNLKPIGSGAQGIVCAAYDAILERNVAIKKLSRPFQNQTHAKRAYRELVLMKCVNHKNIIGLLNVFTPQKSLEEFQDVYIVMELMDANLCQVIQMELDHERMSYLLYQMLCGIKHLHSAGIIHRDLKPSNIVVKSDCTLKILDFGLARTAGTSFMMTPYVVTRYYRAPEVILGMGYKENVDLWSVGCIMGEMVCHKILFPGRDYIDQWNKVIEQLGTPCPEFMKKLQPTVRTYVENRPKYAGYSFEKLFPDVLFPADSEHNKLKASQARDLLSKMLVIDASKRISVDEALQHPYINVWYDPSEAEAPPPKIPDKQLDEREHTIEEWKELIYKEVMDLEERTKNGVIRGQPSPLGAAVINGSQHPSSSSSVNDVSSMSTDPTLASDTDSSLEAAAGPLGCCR

Sequence of Calcium/calmodulin-dependent protein kinase kinase 2 (Mus musculus, UniProt Q8C078) (Q8C078 whole entry): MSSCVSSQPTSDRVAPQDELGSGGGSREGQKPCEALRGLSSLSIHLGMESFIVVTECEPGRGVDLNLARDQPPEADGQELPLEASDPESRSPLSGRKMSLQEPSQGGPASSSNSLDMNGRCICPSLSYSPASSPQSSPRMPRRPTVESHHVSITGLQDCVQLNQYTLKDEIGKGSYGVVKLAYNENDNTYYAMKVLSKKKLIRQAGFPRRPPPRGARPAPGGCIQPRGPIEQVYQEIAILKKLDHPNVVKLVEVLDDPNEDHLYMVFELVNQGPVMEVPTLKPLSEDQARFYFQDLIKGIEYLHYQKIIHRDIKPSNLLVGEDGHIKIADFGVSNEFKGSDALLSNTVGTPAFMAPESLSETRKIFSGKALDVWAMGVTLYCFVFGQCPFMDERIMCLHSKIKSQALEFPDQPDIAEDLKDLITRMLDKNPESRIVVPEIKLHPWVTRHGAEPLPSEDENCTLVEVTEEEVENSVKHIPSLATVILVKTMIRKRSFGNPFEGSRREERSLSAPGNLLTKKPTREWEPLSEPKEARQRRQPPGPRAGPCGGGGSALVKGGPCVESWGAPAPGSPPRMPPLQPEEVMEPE

SMILES	IC50 [1]	solubility at 1 h [2]	IC50 [3]	IC50 (Insulin receptor)	IC50 [4]	IC50 [5]
O=C(O)c1ccc(-c2c[nH]c3ncccc23)cc1C1CCCC1	3980 nM	> 290 µM	–	–	–	–
CN(C)Cc1cccc(-c2cc3c(-c4ccc(C(N)=O)cc4)ccnc3[nH]2)c1	126 nM	56 µM (≈ 20.7 µg/mL)	79.4 nM	631 nM	3.98 to 31.6 nM	631 nM
N#Cc1ccc2c(-c3ccc(C(=O)O)cc3)c[nH]c2n1	–	235 µM (≈ 61.9 µg/mL)	–	–	2510 to 10000 nM	–
CC(C)c1cc(-c2c[nH]c3nc(C#N)ccc23)ccc1C(N)=O	–	14 µM (≈ 4.26 µg/mL)	–	–	1260 to 10000 nM	–
Cc1cc(OCCN2CCOCC2)ccc1-c1cc2c(-c3ccc(C(N)=O)cc3)ccnc2[nH]1	158 nM	11 µM (≈ 5.02 µg/mL)	126 nM	1260 nM	1.58 nM	200 nM
O=C(O)c1ccc(-c2c[nH]c3ncc(-c4ccccc4Oc4ccccc4)cc23)cc1	–	24 µM (≈ 9.75 µg/mL)	–	–	–	–
COc1ccccc1-c1cnc2[nH]cc(-c3ccc(C(N)=O)c(C4CCCC4)c3)c2c1	> 10000 nM	1 µM (≈ 0.412 µg/mL)	–	–	–	–
CN(C)CCCNC(=O)c1cccc(-c2cc3c(-c4ccc(C(N)=O)cc4)ccnc3[nH]2)c1	3980 nM	–	126 nM	3160 nM	2.51 to 12.6 nM	631 nM
CN(C)c1ccccc1-c1cnc2[nH]cc(-c3ccc(C(N)=O)c(C4CCCC4)c3)c2c1	> 10000 nM	2 µM (≈ 0.849 µg/mL)	–	–	–	–
N#Cc1ccc2c(-c3ccc(C(=O)O)c(C4CCCC4)c3)c[nH]c2n1	6310 nM	155 µM (≈ 51.4 µg/mL)	–	–	–	–
CN(C)CCCNC(=O)c1ccc(-c2cc3c(-c4ccc(C(N)=O)cc4)ccnc3[nH]2)cc1	> 10000 nM	29 µM (≈ 12.8 µg/mL)	79.4 nM	158 nM	1.58 to 12.6 nM	126 nM
CC(C)c1cc(-c2c[nH]c3ncc(-c4ccccc4)cc23)ccc1C(=O)O	1260 nM	> 439 µM	–	–	–	–
Cc1ccc(CN2CCOCC2)cc1-c1cc2c(-c3ccc(C(N)=O)cc3)ccnc2[nH]1	31.6 nM	2 µM (≈ 0.853 µg/mL)	3160 nM	> 10000 nM	1.58 to 15.8 nM	6310 nM
N#Cc1ccc2c(-c3ccc(C(N)=O)c(C4CCCC4)c3)c[nH]c2n1	–	7 µM (≈ 2.31 µg/mL)	–	–	1260 to 10000 nM	–
Cc1ccc(OCCN2CCOCC2)cc1-c1cc2c(-c3ccc(C(N)=O)cc3)ccnc2[nH]1	–	17 µM (≈ 7.76 µg/mL)	200 nM	3980 nM	2 to 31.6 nM	158 nM
CC(C)Oc1ccccc1-c1cnc2[nH]cc(-c3ccc(C(N)=O)c(C4CCCC4)c3)c2c1	> 10000 nM	–	–	–	–	–
CS(=O)(=O)c1cccc(-c2cnc3[nH]cc(-c4ccc(C(N)=O)cc4)c3c2)c1	–	> 115 µM	–	–	–	–
CS(=O)(=O)Nc1cccc(-c2cc3c(-c4ccc(C(N)=O)cc4)ccnc3[nH]2)c1	3160 nM	13 µM (≈ 5.28 µg/mL)	158 nM	1260 nM	3.16 to 12.6 nM	200 nM
NC(=O)c1ccc(-c2c[nH]c3ncc(-c4ccccc4C(F)(F)F)cc23)cc1C1CCCC1	–	12 µM (≈ 5.39 µg/mL)	–	–	–	–
CS(=O)(=O)Nc1ccc(-c2cc3c(-c4ccc(C(N)=O)cc4)ccnc3[nH]2)cc1	316 nM	5 µM (≈ 2.03 µg/mL)	31.6 nM	316 nM	2 to 12.6 nM	63.1 nM
Cc1ccc2c(-c3ccc(C(=O)O)c(C4CCCC4)c3)c[nH]c2n1	> 10000 nM	> 279 µM	–	–	–	–

SMILES	IC50 [1]	solubility at 1 h [2]	IC50 [3]	IC50 (Insulin receptor)	IC50 [4]	IC50 [5]
Cc1cc(-c2c[nH]c3ncc(-c4ccccc4)cc23)ccc1C(=O)O	–	100 µM (≈ 32.8 µg/mL)	–	–	–	–
Cc1c(OCCN2CCOCC2)cccc1-c1cc2c(-c3ccc(C(N)=O)cc3)ccnc2[nH]1	251 nM	17 µM (≈ 7.76 µg/mL)	158 nM	3160 nM	2 to 15.8 nM	251 nM
NC(=O)c1ccc(-c2c[nH]c3ncc(-c4ccccc4OC(F)(F)F)cc23)cc1C1CCCC1	> 10000 nM	2 µM (≈ 0.931 µg/mL)	–	–	–	–
Cc1c(CN2CCOCC2)cccc1-c1cc2c(-c3ccc(C(N)=O)cc3)ccnc2[nH]1	200 nM	18 µM (≈ 7.68 µg/mL)	100 nM	1260 nM	1.58 to 12.6 nM	316 nM
NC(=O)c1ccc(-c2c[nH]c3ncc(-c4ccccc4O)cc23)cc1C1CCCC1	3980 nM	6 µM (≈ 2.38 µg/mL)	–	–	–	–
CC(C)c1cc(-c2c[nH]c3nc(C#N)ccc23)ccc1C(=O)O	6310 nM	> 172 µM	–	–	–	–
COc1ccccc1-c1cc2c(-c3ccc(C(N)=O)cc3)ccnc2[nH]1	794 nM	16 µM (≈ 5.49 µg/mL)	158 nM	1580 nM	3.16 to 20 nM	158 nM
NC(=O)c1ccc2c(-c3ccc(C(=O)O)c(C4CCCC4)c3)c[nH]c2n1	–	> 205 µM	–	–	1260 to 10000 nM	–
c1ccc(-c2cnc3[nH]cc(-c4ccc(-c5nn[nH]n5)cc4)c3c2)cc1	–	276 µM (≈ 93.4 µg/mL)	–	–	–	–
Cc1ccc(CN2CCOCC2)cc1-c1cc2c(-c3ccc(C(N)=O)c(C(C)C)c3)ccnc2[nH]1	200 nM	1 µM (≈ 0.469 µg/mL)	158 nM	> 10000 nM	1.58 to 20 nM	631 nM
N#CCc1ccccc1-c1cnc2[nH]cc(-c3ccc(C(N)=O)c(C4CCCC4)c3)c2c1	–	96 µM (≈ 40.4 µg/mL)	–	–	–	–
NC(=O)c1ccc(-c2c[nH]c3ncc(-c4ccccc4Oc4ccccc4)cc23)cc1C1CCCC1	> 10000 nM	52 µM (≈ 24.6 µg/mL)	–	–	–	–
NC(=O)c1ccc(-c2c[nH]c3ncc(-c4ccccc4Oc4ccccc4)cc23)cc1	–	9 µM (≈ 3.65 µg/mL)	–	–	–	–
Cc1cc(CN2CCOCC2)ccc1-c1cc2c(-c3ccc(C(N)=O)cc3)ccnc2[nH]1	2000 nM	18 µM (≈ 7.68 µg/mL)	126 nM	3980 nM	7.94 to 25.1 nM	631 nM
CS(=O)(=O)c1cccc(-c2cnc3[nH]cc(-c4ccc(C(=O)O)cc4)c3c2)c1	–	177 µM (≈ 69.5 µg/mL)	–	–	–	–
CCc1cc(-c2c[nH]c3ncc(-c4ccccc4)cc23)ccc1C(=O)O	–	178 µM (≈ 60.9 µg/mL)	–	–	20 nM	–
O=C(O)c1ccc(-c2c[nH]c3ncc(-c4ccccc4)cc23)cc1	–	82 µM (≈ 25.8 µg/mL)	–	–	200 nM	–
CC(C)Cc1cc(-c2c[nH]c3ncc(-c4ccccc4)cc23)ccc1C(=O)O	–	333 µM (≈ 123 µg/mL)	–	–	5.01 to 25.1 nM	–
COC(=O)c1ccc(-c2c[nH]c3ncc(-c4ccccc4)cc23)cc1	–	5 µM (≈ 1.64 µg/mL)	–	–	1260 nM	–
O=C(O)c1ccc(-c2c[nH]c3ncc(-c4ccccc4)cc23)cc1C1CCCC1 [GSK-650394]	1260 nM	150 µM (≈ 57.4 µg/mL)	–	–	–	–
